Screening results deposited in PubChem BioAssay by several laboratories.
proCasp3 act: activates human procaspase-3. P42574. recombinant procaspase-3 D3A, Ac-DEVD-pNA absorbance 405 nm. activation, % at 8.5 µM. hit rate 0.11% among 330,000;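 active means activation above the mean of all tested compounds plus 3 SD, cut at about 21% in these data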;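 further: 0% = DMSO alone and 100% = DMSO wells spiked with extra 5 µM PC-3 D3A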
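Test system: Procaspase-3 D3A mutant, all three cleavage aspartates alanine | Dosing: Single dose, 8.5 µM nominal compound, 0.8% DMSO | Schedule: 1 h preincubation, 2 h reaction | Technique: 405 nm absorbance of p-nitroaniline, reads at 0 and 120 min | Repeats: One well per compound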
PLCb3 inh: blocks human PLC-beta3 enzyme activity | Purified PLC-beta3, fluorogenic substrate, fluorescence | inhibition, % at 12.2 µM | hit rate 0.18% among 370,000 | AID 720704; in the data active means inhibition above about 11%;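 further: 0% = median of compound wells on plate and 100% = full blocker control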
HGIII-sPLA2 inh: Blocks human group III sPLA2 activity; Q9NZ20; QFRET BODIPY PC-A2 liposome hydrolysis, fluorescence; inhibition, % at 12.2 µM; hit rate 0.56% among 370,000;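 active means inhibition above mean plus 3 SD of compounds lying within the high and low control bounds, cut at about 19% in these data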;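 further: 0% = median of test compound wells and 100% = no enzyme DMSO wells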
proCasp7 act: counter-screen for procaspase-3 activators: activators of human procaspase-7. P55210. recombinant procaspase-7, Ac-DEVD-pNA absorbance 405 nm; D23A/D198A/D206A triple mutant, cannot self-cleave; scale: DMSO 0, 5 µM enzyme 100. activation, % at 8.5 µM. hit rate 0.093% among 330,000;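 active means percent activation above the screen-wide mean plus 3 SD, cut at about 25% in these data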
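Material: Procaspase-7 triple mutant (PC-7 D3A) | Quantity: 2 µM procaspase-7 mutant as dispensed | Reagent: DEVD-pNA substrate | Times: 1 h preincubation, 2 h reaction | Technique: 405 nm absorbance of p-nitroaniline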
PLCg1 inh: inhibitors of human phospholipase C gamma1; purified PLC-gamma1, fluorogenic substrate, fluorescence; P19174; AID 720700; hit rate 0.84% among 370,000; inhibition, % at 12.2 µM; in the data active means inhibition above about 9.5%
Target sequence (P19174 whole entry, looked up): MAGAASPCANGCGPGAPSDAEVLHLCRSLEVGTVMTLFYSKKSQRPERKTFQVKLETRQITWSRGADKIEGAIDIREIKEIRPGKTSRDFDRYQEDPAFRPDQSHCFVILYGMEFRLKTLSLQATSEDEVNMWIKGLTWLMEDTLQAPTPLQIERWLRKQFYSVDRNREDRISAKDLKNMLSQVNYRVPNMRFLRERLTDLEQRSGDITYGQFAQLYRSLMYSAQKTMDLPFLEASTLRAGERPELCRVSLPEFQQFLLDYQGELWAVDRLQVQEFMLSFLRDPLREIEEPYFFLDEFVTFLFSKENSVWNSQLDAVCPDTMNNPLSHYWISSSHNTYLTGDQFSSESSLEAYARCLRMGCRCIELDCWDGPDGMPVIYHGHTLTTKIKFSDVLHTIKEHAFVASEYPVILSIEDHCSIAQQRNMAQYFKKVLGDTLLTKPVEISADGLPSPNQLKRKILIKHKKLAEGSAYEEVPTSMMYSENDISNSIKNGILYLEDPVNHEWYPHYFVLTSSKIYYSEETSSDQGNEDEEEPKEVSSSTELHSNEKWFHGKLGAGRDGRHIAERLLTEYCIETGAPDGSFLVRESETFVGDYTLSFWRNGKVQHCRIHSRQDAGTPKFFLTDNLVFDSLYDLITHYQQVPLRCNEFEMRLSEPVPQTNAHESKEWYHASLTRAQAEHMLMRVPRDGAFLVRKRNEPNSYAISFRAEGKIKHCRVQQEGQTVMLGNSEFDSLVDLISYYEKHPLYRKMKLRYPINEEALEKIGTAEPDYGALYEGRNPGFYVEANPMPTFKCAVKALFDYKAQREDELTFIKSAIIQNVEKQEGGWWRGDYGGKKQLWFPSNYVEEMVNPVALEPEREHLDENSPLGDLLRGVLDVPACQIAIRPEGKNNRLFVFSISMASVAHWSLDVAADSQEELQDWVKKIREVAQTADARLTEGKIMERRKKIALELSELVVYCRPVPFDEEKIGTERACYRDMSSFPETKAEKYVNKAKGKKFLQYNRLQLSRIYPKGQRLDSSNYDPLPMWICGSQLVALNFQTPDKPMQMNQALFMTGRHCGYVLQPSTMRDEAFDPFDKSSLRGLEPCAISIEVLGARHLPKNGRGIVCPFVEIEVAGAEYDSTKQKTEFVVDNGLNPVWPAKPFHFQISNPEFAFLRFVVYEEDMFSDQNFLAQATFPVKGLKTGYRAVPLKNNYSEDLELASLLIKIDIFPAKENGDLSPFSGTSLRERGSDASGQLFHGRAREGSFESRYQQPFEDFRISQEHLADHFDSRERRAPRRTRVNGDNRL
Arrestin-AP2 inh: blocks beta-arrestin peptide binding to AP2 adaptin; FITC-arrestin peptide / GST-AP2 beads, flow cytometry; AP2 beta2 appendage carries R879A mutation; inhibition, % at 10 µM; hit rate 0.31% among 340,000;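 active means inhibition above a set limit, near 3 SD of compounds lacking own fluorescence, cut at about 54% in these data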;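 further: plate controls were DMSO wells for no effect and 5 µM unlabelled arrestin peptide for full effect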
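Measured by: flow cytometry, FL1 (488/535 nm); Material: AP2 appendage R879A on GSH beads; Evaluation: percent response; Timing: pre-incubation 12 min, peptide binding 1 h, room temperature; Also added: 50 nM FITC-arrestin peptide; Medium: PBS with 0.05% Tween 20 and 0.1% BSA.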
Arr AP2 CP1: blocks beta-arrestin peptide binding to human AP2; hit rate 2% among 1,300; inhibition, % at 10 µM; AID 504908; shares compounds with Arrestin-AP2 inh; GST-AP2 beads, FITC arrestin peptide binding, flow cytometry; GST-fused beta2-adaptin appendage, R879A mutant;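 active means inhibition above a set limit, roughly 3 SD of non-fluorescent compound noise, cut at about 38% in these data; inactive means inhibition at or below that limit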;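 further: loss of bead fluorescence from 50 nM FITC arrestin peptide bound to appendage; 0% = negative control wells and 100% = excess unlabelled arrestin peptide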
GST GSH counter: disrupts GST binding to glutathione beads, arrestin-AP2 artifact; shares compounds with Arrestin-AP2 inh; GST-fluorescein binding to GSH beads, fluorescence, counter-screen; inhibition, % at 10 µM; hit rate 2% among 1,300;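 active means inhibition above 50%, about 3 SD of the inhibition seen with non-fluorescent compounds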;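 further: fluorescein maleimide labelled GST captured on 4 micron glutathione beads; higher means more loss of bead fluorescence from quenching or blocked binding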
* marks the source's active call; other numbers are inactive results. A selection: hits, their analogues and other compounds. The true share with any hit is near 1.9%.

Results for COC(=O)[C@]12C[C@H](CC(=O)NCc3cccc4ccccc34)C(=O)N(Cc3cccc4ccccc34)C1=C[C@H](C(C)C)O[C@@H]2C1CC1 ?
PLCb3 inh: -1; HGIII-sPLA2 inh: -11; PLCg1 inh: 3

How did CCOc1ccc(N(CC(=O)NC2CCCC2)C(=O)CCC(=O)Nc2nc(C)cs2)cc1 do in these assays?
proCasp3 act: 7; PLCb3 inh: -3; HGIII-sPLA2 inh: -7; proCasp7 act: 3; PLCg1 inh: 1; Arrestin-AP2 inh: -4

How did S=C(NCCN1CCCCC1)Nc1ccc(Br)cc1 do in these assays?
proCasp3 act: 1; PLCb3 inh: 1; HGIII-sPLA2 inh: 18; proCasp7 act: -5; PLCg1 inh: 6; Arrestin-AP2 inh: -6

What do the screens show for `C#CCNC(=O)C[C@H]1C[C@@]2(C(=O)OC)C(=C[C@H](C3CCCC3)O[C@@H]2C)N(CCCCCCCC)C1=O`?
PLCb3 inh: 2; HGIII-sPLA2 inh: 6; PLCg1 inh: 3

Results for O=C(/C=C/c1cccs1)Nc1cccnc1 ?
proCasp3 act: -13; PLCb3 inh: 6; HGIII-sPLA2 inh: 2; proCasp7 act: -2; PLCg1 inh: 7; Arrestin-AP2 inh: 56*; Arr AP2 CP1: 2; GST GSH counter: 0

Results for CCC[C@H]1[C@@H](NC(=O)/C=C/c2ccccc2)CC[C@@]23CCCN2C(=O)CCC[C@@H]13 ?
PLCb3 inh: -1; HGIII-sPLA2 inh: -7; PLCg1 inh: 0

How did CC(=O)Nc1cccc(NC(=O)C2CC(=O)N(C3CCCCC3)C2)c1 (stereo not drawn) do in these assays?
proCasp3 act: 0; PLCb3 inh: -6; HGIII-sPLA2 inh: 0; proCasp7 act: 6; PLCg1 inh: -1; Arrestin-AP2 inh: 61*; Arr AP2 CP1: 9; GST GSH counter: -6

How did CCCn1c(=O)c(C(=O)NCCc2ccc(OC)cc2)c(O)c2ccccc21 do in these assays?
PLCb3 inh: -3; HGIII-sPLA2 inh: -6; PLCg1 inh: 6; Arrestin-AP2 inh: 55*; Arr AP2 CP1: 0; GST GSH counter: -10

Results for Cc1ccccc1C(C(=O)NC1CCCCC1)N(C(=O)c1ccccn1)c1cccnc1 (stereo not drawn) ?
proCasp3 act: 1; PLCb3 inh: -7; HGIII-sPLA2 inh: 3; proCasp7 act: 1; PLCg1 inh: 1; Arrestin-AP2 inh: 26

What do the screens show for `CCCNC(=O)C(Cc1ccccc1)NC(=O)c1ccccc1` (stereo not drawn)?
proCasp3 act: 3; PLCb3 inh: 10; HGIII-sPLA2 inh: 1; proCasp7 act: 7; PLCg1 inh: 0; Arrestin-AP2 inh: -15

Results for O=C(C(=O)N1CCN(C(=O)OCc2ccccc2)CC1)c1cccnc1 ?
PLCb3 inh: 3; HGIII-sPLA2 inh: 1; PLCg1 inh: 0

How did COC(=O)C1CN(C2CC2)CCS(=O)(=O)N1Cc1cn(Cc2ccc(OC)cc2)nn1 (stereo not drawn) do in these assays?
PLCb3 inh: 1; HGIII-sPLA2 inh: 5; PLCg1 inh: 1

What do the screens show for `COCCNC(=O)c1cccc(S(=O)(=O)N2CC3(C)CC2CC(C)(C)C3)c1` (stereo not drawn)?
proCasp3 act: 7; PLCb3 inh: -1; HGIII-sPLA2 inh: -3; proCasp7 act: 2; PLCg1 inh: -2; Arrestin-AP2 inh: 63*; Arr AP2 CP1: -2; GST GSH counter: 1

What do the screens show for `COC(=O)[C@]12C[C@H](CC(=O)NCC34CC5CC(CC(C5)C3)C4)C(=O)N(CCc3ccc(OC)c(OC)c3)C1=C[C@H](C1CCCC1)O[C@@H]2C`?
PLCb3 inh: 4; HGIII-sPLA2 inh: -16; PLCg1 inh: 3

How did CCN(CC)C1CC(=O)N(c2cccc(Cl)c2)C1=O (stereo not drawn) do in these assays?
proCasp3 act: -22; PLCb3 inh: -9; HGIII-sPLA2 inh: -2; proCasp7 act: -11; PLCg1 inh: 0; Arrestin-AP2 inh: 15

How did Nc1ccc(N(c2ccccc2)c2ccc(N)cc2)cc1 do in these assays?
proCasp3 act: -6; PLCb3 inh: -1; HGIII-sPLA2 inh: 2; proCasp7 act: 7; PLCg1 inh: 2; Arrestin-AP2 inh: 59*; Arr AP2 CP1: 10; GST GSH counter: 16

Results for Cc1onc(-c2ccccc2)c1CNS(=O)(=O)c1ccccc1 ?
proCasp3 act: -6; PLCb3 inh: -4; HGIII-sPLA2 inh: -4; proCasp7 act: 2; PLCg1 inh: 2; Arrestin-AP2 inh: -1

What do the screens show for `COc1ccc(S(=O)(=O)N2CCCCCC2)cc1C(=O)NCCc1ccccc1`?
proCasp3 act: -2; PLCb3 inh: -2; HGIII-sPLA2 inh: -10; proCasp7 act: 5; PLCg1 inh: 1; Arrestin-AP2 inh: 61*; Arr AP2 CP1: 19; GST GSH counter: -3

Results for CC(C)Cn1c(N)c(C(=O)COC(=O)c2ccc(O)cc2)c(=O)n(C)c1=O ?
proCasp3 act: -1; PLCb3 inh: 2; HGIII-sPLA2 inh: -18; proCasp7 act: -9; PLCg1 inh: -2; Arrestin-AP2 inh: -8; Arr AP2 CP1: -8; GST GSH counter: -12

Results for O=C(c1ccc(S(=O)(=O)NCc2ccco2)cc1)N1CCN(Cc2ccccc2)CC1 ?
proCasp3 act: -2; PLCb3 inh: -9; HGIII-sPLA2 inh: -14; proCasp7 act: 1; PLCg1 inh: 3; Arrestin-AP2 inh: 59*; Arr AP2 CP1: 4; GST GSH counter: -6

Results for Cc1noc(C)c1NC(=O)Nc1ccc2c(c1)C(=O)N(C)[C@H]1CC[C@H](CC(=O)NCc3ccc(Cl)cc3)O[C@@H]1CO2 ?
PLCb3 inh: 6; HGIII-sPLA2 inh: -25; PLCg1 inh: 7

What do the screens show for `O=C(Cn1cnc(S(=O)(=O)N2CCCC2)c1)Nc1ccc(OC(F)(F)F)cc1`?
proCasp3 act: 0; PLCb3 inh: 2; HGIII-sPLA2 inh: 6; proCasp7 act: 3; PLCg1 inh: 2; Arrestin-AP2 inh: 66*; Arr AP2 CP1: 2; GST GSH counter: -5

Results for CCc1ccc(NC(=O)Nc2cnccn2)cc1 ?
proCasp3 act: -2; PLCb3 inh: -1; HGIII-sPLA2 inh: -5; proCasp7 act: 10; PLCg1 inh: 2; Arrestin-AP2 inh: -2; Arr AP2 CP1: 6; GST GSH counter: 0

What do the screens show for `CCOC(=O)C1=NOC(C(=O)NCCO)(C(=O)C2CC2)C1` (stereo not drawn)?
PLCb3 inh: 1; HGIII-sPLA2 inh: 12; PLCg1 inh: 3

What do the screens show for `Cc1cc(C)c(OCC(=O)Nc2nc3ccccc3[nH]2)c(C)c1`?
proCasp3 act: -3; PLCb3 inh: -7; HGIII-sPLA2 inh: 13; proCasp7 act: 11; PLCg1 inh: -3; Arrestin-AP2 inh: 56*; Arr AP2 CP1: 5; GST GSH counter: 3
